# Assay results from ChEMBL document CHEMBL4270585, “Novel selenadiazole derivatives as selective antitumor and radical scavenging agents” (Eur J Med Chem, 2018).
# Columns and labels:
# Format in all cases: functional
# [1] = system: PC-3; assay: Growth inhibition of human PC3 cells assessed as cell growth at 10 uM after 72 hrs by MTT assay relative to control; settings: PC-3, 72 h, read-out: Activity
# How it was run: (§1)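 MTT colorimetric microassay after 72 h treatment at 100 µM and 10 µM. Output is percentage of cell growth ± SEM from at least 3 independent experiments, each run in quadruplicate.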
# [2] = system: PC-3; assay: Growth inhibition of human PC3 cells assessed as cell growth at 100 uM after 72 hrs by MTT assay relative to control; settings: PC-3, 72 h, read-out: Activity; how it was run: as §1
# [3] = system: MCF7; assay: Growth inhibition of human MCF7 cells assessed as cell growth at 10 uM after 72 hrs by MTT assay relative to control; settings: MCF7, 72 h, read-out: Activity; how it was run: as §1
# [4] = system: MCF7; assay: Growth inhibition of human MCF7 cells assessed as cell growth at 100 uM after 72 hrs by MTT assay relative to control; settings: MCF7, 72 h, read-out: Activity; how it was run: as §1
# [5] = system: Calu-1; assay: Growth inhibition of human HTB-54 cells assessed as cell growth at 10 uM after 72 hrs by MTT assay relative to control; settings: Calu-1, 72 h, read-out: Activity; how it was run: as §1
# [6] = system: Calu-1; assay: Growth inhibition of human HTB-54 cells assessed as cell growth at 100 uM after 72 hrs by MTT assay relative to control; settings: Calu-1, 72 h, read-out: Activity; how it was run: as §1
# [7] = system: HT-29; assay: Growth inhibition of human HT-29 cells assessed as cell growth at 10 uM after 72 hrs by MTT assay relative to control; settings: HT-29, 72 h, read-out: Activity; how it was run: as §1
# [8] = system: HT-29; assay: Growth inhibition of human HT-29 cells assessed as cell growth at 100 uM after 72 hrs by MTT assay relative to control; settings: HT-29, 72 h, read-out: Activity; how it was run: as §1
# [9] = system: CCRF-CEM; assay: Growth inhibition of human CCRF-CEM cells assessed as cell growth at 10 uM after 72 hrs by MTT assay relative to control; settings: read-out: Activity; how it was run: as §1
# [10] = system: CCRF-CEM; assay: Growth inhibition of human CCRF-CEM cells assessed as cell growth at 100 uM after 72 hrs by MTT assay relative to control; settings: read-out: Activity; how it was run: as §1
SMILES,growth at 10 µM [1] [%],growth at 100 µM [2] [%],growth at 10 µM [3] [%],growth at 100 µM [4] [%],growth at 10 µM [5] [%],growth at 100 µM [6] [%],growth at 10 µM [7] [%],growth at 100 µM [8] [%],growth at 10 µM [9] [%],growth at 100 µM [10] [%]
O=C(Nc1cccc2cccnc12)c1ccc2n[se]nc2c1,83.2,19.2,41.6,-4.2,68.2,45.6,73.2,24.7,84.2,38.2
O=C(NCCc1ccccc1)c1ccc2n[se]nc2c1,107,18.2,54.1,-20.2,134,16.5,101,38.3,105,37.3
COc1cc(NC(=O)c2ccc3n[se]nc3c2)cc(OC)c1OC,115,22.6,76.2,-5.3,90.9,38.7,90.4,44.7,93.8,61.1
O=C(c1ccc2n[se]nc2c1)N1CCCCC1,118,73,118,53.1,103,71.1,92.9,60,98.6,76
O=C(Nc1cccs1)c1ccc2n[se]nc2c1,121,38.8,62.1,4.6,99.1,34.4,89.4,39.7,105,70.8
O=C(NCCCc1ccccc1)c1ccc2n[se]nc2c1,104,0.7,95.9,39.4,131,13.8,95.3,25.2,105,34.9
O=C(c1ccc2n[se]nc2c1)N1CCN(C(=O)c2ccc3n[se]nc3c2)CC1,87,31.1,70.3,27.2,88.3,78.2,94.2,39.9,99.7,66.2
O=C(NCc1ccccc1)c1ccc2n[se]nc2c1,98.2,27.8,56.7,-5.7,97.8,23.6,92.7,37.8,114,44.7
O=C(NCCCCc1ccccc1)c1ccc2n[se]nc2c1,102,7.9,96.3,40.4,98.1,1.1,83.9,10.3,95.5,40.4
O=C(Nc1ccc([N+](=O)[O-])cc1)c1ccc2n[se]nc2c1,113,58.8,63.8,5.6,148,108,101,78.8,96.3,70.5
O=C(NCCCO)c1ccc2n[se]nc2c1,131,74.5,57,13.7,151,99.2,99.8,58.8,106,58.9
O=C(Nc1ccc(N2CCOCC2)cc1)c1ccc2n[se]nc2c1,83.8,46.5,73.1,12.9,75.4,47.3,77.3,15.2,109,74.9
O=C(Nc1ccncc1)c1ccc2n[se]nc2c1,122,64.7,93.5,50.1,113,79.6,83.7,58.3,106,68.6
COc1ccc(CN2CCN(C(=O)c3ccc4n[se]nc4c3)CC2)cc1,69.5,82.7,71.9,5.8,91.6,31.5,70.8,29.9,92,31.6
O=C(NCc1ccc(Br)cc1)c1ccc2n[se]nc2c1,58.3,29.7,43.1,11.3,71,69.3,57.7,23.4,53.6,35.7
O=C(NC1CCCCC1)c1ccc2n[se]nc2c1,102,27.1,54.3,21.2,56.1,35.3,61.4,23.2,82.7,44.6
CCNC(=O)c1ccc2n[se]nc2c1,101,54.5,95.1,25.9,85.4,48.1,86.7,57.8,97.8,24.9
O=C(Nc1ccc(Cl)cc1)c1ccc2n[se]nc2c1,124,27.8,77.2,32.7,81.3,30.2,83.5,28.4,85.3,57.3
O=C(NCCCCO)c1ccc2n[se]nc2c1,104,50.6,64.8,-1.3,88.9,44.9,91.8,50.4,104,62.4
